According to ChEMBL document CHEMBL2321753, “Synthesis and biological evaluation of radioiodinated quinacrine-based derivatives for SPECT imaging of Aβ plaques” (Eur J Med Chem, 2013):
One block for each compound: values may come before it.

What was measured:
Brain [1] = experiment: Biodistribution in ddY mouse brain at 0.1 to 0.4 uCi, iv after 30 mins by gamma counting; assay type: ADME, organism-based; settings: in vivo, 0.5 h
Summary of the method: (§1)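 [125I]ligand (0.1–0.4 µCi) in 100 µL PBS (pH 7.4) containing 30 µL DMSO, injected into the tail vein of ddY mice (5 weeks, 22–25 g). Mice sacrificed at 2, 10, 30 and 60 min. Organs removed, weighed and gamma-counted. Values are % injected dose per gram, except stomach as % dose per organ. Mean (SD) of 3–6 mice per time point.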

Blood [2] = experiment: Biodistribution in ddY mouse blood at 0.1 to 0.4 uCi, iv after 60 mins by gamma counting; assay type: ADME, organism-based; settings: in vivo, 1 h; summary of the method: as §1
Brain [3] = experiment: Biodistribution in ddY mouse brain at 0.1 to 0.4 uCi, iv after 10 mins by gamma counting; assay type: ADME, organism-based; settings: in vivo; summary of the method: as §1
Blood [4] = experiment: Biodistribution in ddY mouse blood at 0.1 to 0.4 uCi, iv after 2 mins by gamma counting; assay type: ADME, organism-based; settings: in vivo; summary of the method: as §1
Stomach [5] = experiment: Biodistribution in ddY mouse stomach assessed per organ at 0.1 to 0.4 uCi, iv after 60 mins by gamma counting; assay type: ADME, organism-based; settings: in vivo, 1 h; summary of the method: as §1
Intestine [6] = experiment: Biodistribution in ddY mouse intestine at 0.1 to 0.4 uCi, iv after 60 mins by gamma counting; assay type: ADME, organism-based; settings: in vivo, 1 h; summary of the method: as §1
Lung [7] = experiment: Biodistribution in ddY mouse lung at 0.1 to 0.4 uCi, iv after 30 mins by gamma counting; assay type: ADME, organism-based; settings: in vivo, 0.5 h; summary of the method: as §1
Stomach [8] = experiment: Biodistribution in ddY mouse stomach assessed per organ at 0.1 to 0.4 uCi, iv after 2 mins by gamma counting; assay type: ADME, organism-based; settings: in vivo; summary of the method: as §1
Lung [9] = experiment: Biodistribution in ddY mouse lung at 0.1 to 0.4 uCi, iv after 2 mins by gamma counting; assay type: ADME, organism-based; settings: in vivo; summary of the method: as §1
Kidney [10] = experiment: Biodistribution in ddY mouse kidney at 0.1 to 0.4 uCi, iv after 60 mins by gamma counting; assay type: ADME, organism-based; settings: in vivo, 1 h; summary of the method: as §1
Liver [11] = experiment: Biodistribution in ddY mouse liver at 0.1 to 0.4 uCi, iv after 2 mins by gamma counting; assay type: ADME, organism-based; settings: in vivo; summary of the method: as §1
[12] = n-octanol-sodium phosphate buffer partition co-efficient, log D of the compound at pH 7.4 by shake flask method; assay type: physicochemical
Summary of the method: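 Shake-flask partition between n-octanol and sodium phosphate buffer, pH 7.4, shaken 10 min at room temperature, then centrifuged. Weighed 0.5 mL samples of each layer counted. log D from the ratio of cpm per gram of octanol to cpm per gram of buffer; n = 3.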

Intestine [13] = experiment: Biodistribution in ddY mouse intestine at 0.1 to 0.4 uCi, iv after 2 mins by gamma counting; assay type: ADME, organism-based; settings: in vivo; summary of the method: as §1
Brain [14] = experiment: Biodistribution in ddY mouse brain at 0.1 to 0.4 uCi, iv after 60 mins by gamma counting; assay type: ADME, organism-based; settings: in vivo, 1 h; summary of the method: as §1
Kidney [15] = experiment: Biodistribution in ddY mouse kidney at 0.1 to 0.4 uCi, iv after 30 mins by gamma counting; assay type: ADME, organism-based; settings: in vivo, 0.5 h; summary of the method: as §1
Heart [16] = experiment: Biodistribution in ddY mouse heart at 0.1 to 0.4 uCi, iv after 60 mins by gamma counting; assay type: ADME, organism-based; settings: in vivo, 1 h; summary of the method: as §1
Kidney [17] = experiment: Biodistribution in ddY mouse kidney at 0.1 to 0.4 uCi, iv after 2 mins by gamma counting; assay type: ADME, organism-based; settings: in vivo; summary of the method: as §1
Lung [18] = experiment: Biodistribution in ddY mouse lung at 0.1 to 0.4 uCi, iv after 10 mins by gamma counting; assay type: ADME, organism-based; settings: in vivo; summary of the method: as §1
Pancreas [19] = experiment: Biodistribution in ddY mouse pancreas at 0.1 to 0.4 uCi, iv after 10 mins by gamma counting; assay type: ADME, organism-based; settings: in vivo; summary of the method: as §1
Spleen [20] = experiment: Biodistribution in ddY mouse spleen at 0.1 to 0.4 uCi, iv after 2 mins by gamma counting; assay type: ADME, organism-based; settings: in vivo; summary of the method: as §1
Blood [21] = experiment: Biodistribution in ddY mouse blood at 0.1 to 0.4 uCi, iv after 30 mins by gamma counting; assay type: ADME, organism-based; settings: in vivo, 0.5 h; summary of the method: as §1
Heart [22] = experiment: Biodistribution in ddY mouse heart at 0.1 to 0.4 uCi, iv after 10 mins by gamma counting; assay type: ADME, organism-based; settings: in vivo; summary of the method: as §1
Pancreas [23] = experiment: Biodistribution in ddY mouse pancreas at 0.1 to 0.4 uCi, iv after 30 mins by gamma counting; assay type: ADME, organism-based; settings: in vivo, 0.5 h; summary of the method: as §1
Liver [24] = experiment: Biodistribution in ddY mouse liver at 0.1 to 0.4 uCi, iv after 10 mins by gamma counting; assay type: ADME, organism-based; settings: in vivo; summary of the method: as §1
Liver [25] = experiment: Biodistribution in ddY mouse liver at 0.1 to 0.4 uCi, iv after 60 mins by gamma counting; assay type: ADME, organism-based; settings: in vivo, 1 h; summary of the method: as §1
Brain [26] = experiment: Biodistribution in ddY mouse brain at 0.1 to 0.4 uCi, iv after 2 mins by gamma counting; assay type: ADME, organism-based; settings: in vivo; summary of the method: as §1
Lung [27] = experiment: Biodistribution in ddY mouse lung at 0.1 to 0.4 uCi, iv after 60 mins by gamma counting; assay type: ADME, organism-based; settings: in vivo, 1 h; summary of the method: as §1
Intestine [28] = experiment: Biodistribution in ddY mouse intestine at 0.1 to 0.4 uCi, iv after 10 mins by gamma counting; assay type: ADME, organism-based; settings: in vivo; summary of the method: as §1
Liver [29] = experiment: Biodistribution in ddY mouse liver at 0.1 to 0.4 uCi, iv after 30 mins by gamma counting; assay type: ADME, organism-based; settings: in vivo, 0.5 h; summary of the method: as §1
Heart [30] = experiment: Biodistribution in ddY mouse heart at 0.1 to 0.4 uCi, iv after 30 mins by gamma counting; assay type: ADME, organism-based; settings: in vivo, 0.5 h; summary of the method: as §1
Intestine [31] = experiment: Biodistribution in ddY mouse intestine at 0.1 to 0.4 uCi, iv after 30 mins by gamma counting; assay type: ADME, organism-based; settings: in vivo, 0.5 h; summary of the method: as §1
Stomach [32] = experiment: Biodistribution in ddY mouse stomach assessed per organ at 0.1 to 0.4 uCi, iv after 30 mins by gamma counting; assay type: ADME, organism-based; settings: in vivo, 0.5 h; summary of the method: as §1
Stomach [33] = experiment: Biodistribution in ddY mouse stomach assessed per organ at 0.1 to 0.4 uCi, iv after 10 mins by gamma counting; assay type: ADME, organism-based; settings: in vivo; summary of the method: as §1
Spleen [34] = experiment: Biodistribution in ddY mouse spleen at 0.1 to 0.4 uCi, iv after 30 mins by gamma counting; assay type: ADME, organism-based; settings: in vivo, 0.5 h; summary of the method: as §1
Pancreas [35] = experiment: Biodistribution in ddY mouse pancreas at 0.1 to 0.4 uCi, iv after 60 mins by gamma counting; assay type: ADME, organism-based; settings: in vivo, 1 h; summary of the method: as §1
Heart [36] = experiment: Biodistribution in ddY mouse heart at 0.1 to 0.4 uCi, iv after 2 mins by gamma counting; assay type: ADME, organism-based; settings: in vivo; summary of the method: as §1
Spleen [37] = experiment: Biodistribution in ddY mouse spleen at 0.1 to 0.4 uCi, iv after 60 mins by gamma counting; assay type: ADME, organism-based; settings: in vivo, 1 h; summary of the method: as §1
Blood [38] = experiment: Biodistribution in ddY mouse blood at 0.1 to 0.4 uCi, iv after 10 mins by gamma counting; assay type: ADME, organism-based; settings: in vivo; summary of the method: as §1
Spleen [39] = experiment: Biodistribution in ddY mouse spleen at 0.1 to 0.4 uCi, iv after 10 mins by gamma counting; assay type: ADME, organism-based; settings: in vivo; summary of the method: as §1
Pancreas [40] = experiment: Biodistribution in ddY mouse pancreas at 0.1 to 0.4 uCi, iv after 2 mins by gamma counting; assay type: ADME, organism-based; settings: in vivo; summary of the method: as §1
Kidney [41] = experiment: Biodistribution in ddY mouse kidney at 0.1 to 0.4 uCi, iv after 10 mins by gamma counting; assay type: ADME, organism-based; settings: in vivo; summary of the method: as §1
[42] = biological target: Amyloid-beta precursor protein (Homo sapiens, UniProt P05067); experiment: Displacement of [125I]IMPY from amyloid beta (1 to 42) (unknown origin) after 3 hrs by gamma counting
Sequence of Amyloid-beta precursor protein (P05067 whole entry): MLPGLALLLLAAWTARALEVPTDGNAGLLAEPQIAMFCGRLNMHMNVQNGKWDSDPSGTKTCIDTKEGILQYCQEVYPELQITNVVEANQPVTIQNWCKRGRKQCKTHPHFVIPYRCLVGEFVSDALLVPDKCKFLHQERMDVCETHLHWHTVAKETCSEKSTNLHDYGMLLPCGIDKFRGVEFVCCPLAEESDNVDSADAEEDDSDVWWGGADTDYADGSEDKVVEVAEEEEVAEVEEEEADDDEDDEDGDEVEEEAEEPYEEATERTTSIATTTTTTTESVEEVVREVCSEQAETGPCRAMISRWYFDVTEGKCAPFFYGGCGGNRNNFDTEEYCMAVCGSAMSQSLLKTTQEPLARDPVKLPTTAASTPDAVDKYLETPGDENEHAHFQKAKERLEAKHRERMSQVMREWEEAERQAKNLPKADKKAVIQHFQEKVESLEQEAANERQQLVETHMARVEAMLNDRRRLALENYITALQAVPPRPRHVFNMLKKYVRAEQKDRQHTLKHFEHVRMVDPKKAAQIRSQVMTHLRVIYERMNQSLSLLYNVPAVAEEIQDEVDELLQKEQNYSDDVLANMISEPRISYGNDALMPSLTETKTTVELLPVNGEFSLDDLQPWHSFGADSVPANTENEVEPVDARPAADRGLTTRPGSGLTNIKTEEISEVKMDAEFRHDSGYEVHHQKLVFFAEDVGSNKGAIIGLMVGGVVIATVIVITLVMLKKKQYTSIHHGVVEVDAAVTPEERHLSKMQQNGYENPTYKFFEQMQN
Summary of the method: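 Filtered through GF/B filters and bound radioactivity gamma-counted. IC50 from displacement curves of three independent experiments; Ki calculated with the Cheng–Prusoff equation.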

Drug uptake (Brain [1]): 0.28 % ID/g | Drug uptake (Blood [2]): 0.64 % ID/g | Drug uptake (Brain [3]): 0.26 % ID/g | Drug uptake (Blood [4]): 4.76 % ID/g | Drug uptake (Stomach [5]): 1.4 %ID | Drug uptake (Intestine [6]): 6.5 % ID/g | Drug uptake (Lung [7]): 46.47 % ID/g | Drug uptake (Stomach [8]): 1.37 %ID | Drug uptake (Lung [9]): 79.34 % ID/g | Drug uptake (Kidney [10]): 16.34 % ID/g | Drug uptake (Liver [11]): 10.85 % ID/g | logD [12]: 2.19 | Drug uptake (Intestine [13]): 2.22 % ID/g | Drug uptake (Brain [14]): 0.23 % ID/g | Drug uptake (Kidney [15]): 21.56 % ID/g | Drug uptake (Heart [16]): 4.33 % ID/g | Drug uptake (Kidney [17]): 16.71 % ID/g | Drug uptake (Lung [18]): 57.02 % ID/g | Drug uptake (Pancreas [19]): 6.5 % ID/g | Drug uptake (Spleen [20]): 6.94 % ID/g | Drug uptake (Blood [21]): 1.26 % ID/g | Drug uptake (Heart [22]): 11.2 % ID/g | Drug uptake (Pancreas [23]): 7.85 % ID/g | Drug uptake (Liver [24]): 11.77 % ID/g | Drug uptake (Liver [25]): 12.55 % ID/g | Drug uptake (Brain [26]): 0.33 % ID/g | Drug uptake (Lung [27]): 21.84 % ID/g | Drug uptake (Intestine [28]): 3.13 % ID/g | Drug uptake (Liver [29]): 16.43 % ID/g | Drug uptake (Heart [30]): 9.08 % ID/g | Drug uptake (Intestine [31]): 5.33 % ID/g | Drug uptake (Stomach [32]): 2.21 %ID | Drug uptake (Stomach [33]): 2.18 %ID | Drug uptake (Spleen [34]): 14.49 % ID/g | Drug uptake (Pancreas [35]): 9.81 % ID/g | Drug uptake (Heart [36]): 16.28 % ID/g | Drug uptake (Spleen [37]): 11.22 % ID/g | Drug uptake (Blood [38]): 1.97 % ID/g | Drug uptake (Spleen [39]): 9.65 % ID/g | Drug uptake (Pancreas [40]): 5.21 % ID/g | Drug uptake (Kidney [41]): 18.16 % ID/g
SMILES: COc1ccc2nc3cc([125I])ccc3c(N(C)C)c2c1

Ki [42]: 28.9 nM
SMILES: COc1ccc2nc3cc(I)ccc3c(OC)c2c1

Ki [42]: 83.5 nM
SMILES: COc1ccc2nc3cc(I)ccc3c(N)c2c1
